We go through 5 molecules from ChEMBL document CHEMBL3393022, “Ligand-induced conformational change of Plasmodium falciparum AMA1 detected using 19F NMR” (J Med Chem, 2014).

Activity calls are given as the source filed them. The rule behind the calls is not given here. Residues, ends and D or L forms follow the SMILES beside them.

In experiment [1] the target is T1, Apical membrane antigen 1 (Plasmodium falciparum (isolate 3D7)) (UniProt Q7KQK5).
T1 sequence (whole entry): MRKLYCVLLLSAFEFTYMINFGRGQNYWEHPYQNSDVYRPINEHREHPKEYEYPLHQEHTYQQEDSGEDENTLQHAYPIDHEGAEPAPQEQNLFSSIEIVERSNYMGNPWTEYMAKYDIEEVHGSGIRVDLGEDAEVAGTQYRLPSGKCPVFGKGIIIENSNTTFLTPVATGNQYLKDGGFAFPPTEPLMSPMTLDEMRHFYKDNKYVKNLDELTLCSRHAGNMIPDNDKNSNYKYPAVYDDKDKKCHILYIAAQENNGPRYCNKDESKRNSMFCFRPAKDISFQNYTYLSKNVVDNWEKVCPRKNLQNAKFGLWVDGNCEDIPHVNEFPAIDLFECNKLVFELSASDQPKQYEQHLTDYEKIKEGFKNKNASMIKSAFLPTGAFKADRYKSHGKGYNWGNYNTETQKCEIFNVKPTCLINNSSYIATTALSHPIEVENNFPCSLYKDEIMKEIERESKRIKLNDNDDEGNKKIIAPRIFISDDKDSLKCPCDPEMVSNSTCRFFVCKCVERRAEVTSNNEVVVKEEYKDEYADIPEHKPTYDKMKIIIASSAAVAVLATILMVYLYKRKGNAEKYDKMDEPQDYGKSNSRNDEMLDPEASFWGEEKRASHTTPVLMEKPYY
The experiment is described as follows: Binding affinity to Plasmodium falciparum 3D7 5F-Trp-tagged AMA1 F367W mutant at 1 and 3 mM by 19F-NMR spectroscopy in presence of R1/RON2L. An outline of the steps:
(§1)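 5F-Trp-labelled 3D7 PfAMA1(108–434) F367W from E. coli BL21(DE3), induced with 1 mM IPTG for 3 h after glyphosate/Phe/Tyr/5F-Trp, refolded and purified into 20 mM phosphate pH 7.4. Small-molecule ligands were added from 100 mM stocks in H2O, ethanol or DMSO to 1 and 3 mM. 19F spectra: 2K scans, 8K complex points, 150 ppm sweep width, under 40 min, compared with free protein.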

In experiment [2] the target is T1, Apical membrane antigen 1 (Plasmodium falciparum (isolate 3D7)). Description: Binding affinity to Plasmodium falciparum 3D7 5F-Trp-tagged AMA1 assessed as downfield shifts of W110 peak by 19F-NMR spectroscopy in presence of R1/RON2L.
The target is the same in experiment [3]. The experiment is described as follows: Binding affinity to Plasmodium falciparum 3D7 5F-Trp-tagged AMA1 F367W mutant assessed as decrease in the W367 line width at 1 and 3 mM by 19F-NMR spectroscopy in presence of R1/RON2L. An outline of the steps: as §1
Experiment [4] has as its target T2, Apical membrane antigen 1 (Plasmodium falciparum (isolate 3D7), UniProt Q7KQK5).
T2 sequence (Q7KQK5 whole entry): T1 sequence (whole entry)
The experiment is described as follows: Binding affinity to Plasmodium falciparum 3D7 AMA1 (108 to 434) expressed in Escherichia coli BL21(DE3) by SPR analysis. An outline of the steps:
(§2)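 SPR at 25 °C in PBS–0.1% Tween, flow 30 μL/min, with AMA1 immobilised on a GLC chip. Peptides were injected for 8 min at 50–3.125 nM, with 800 s dissociation. A lane without AMA1 and buffer or DMSO signals were subtracted. Regeneration used 0.85% phosphoric acid.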
A general note: In SPR one partner is held on a chip, and binding of the other changes the refractive index at the surface.

Experiment [5] concerns the target Apical membrane antigen 1 (Plasmodium falciparum (isolate 3D7), UniProt Q7KQK5, F367W). Description: Binding affinity to Plasmodium falciparum 3D7 AMA1 F367W mutant expressed in Escherichia coli BL21(DE3) at 1 and 3 mM by SPR analysis.
Experiment [6] deals with Apical membrane antigen 1 (Plasmodium falciparum (isolate 3D7), UniProt Q7KQK5). Description: Binding affinity to Plasmodium falciparum 3D7 AMA1 373W insertion mutant expressed in Escherichia coli BL21(DE3) by SPR analysis. A digest of the protocol: as §2

Take `Nc1ccc2nc(N3CCCCC3)[nH]c2c1`: in experiment [1], the outcome was Active. The Activity result in experiment [2] was “Dose-dependent effect”. Further, in experiment [3], the result was inactive.

Take `CC[C@H](C)[C@H](NC(=O)[C@H](CCC(N)=O)NC(=O)[C@H](CCC(N)=O)NC(=O)[C@@H]1CCCN1C(=O)[C@@H]1CCCN1C(=O)[C@H](CO)NC(=O)[C@H](CCSC)NC(=O)[C@H](CCCNC(=N)N)NC(=O)[C@@H](NC(=O)[C@@H](NC(=O)[C@H](Cc1ccccc1)NC(=O)[C@@H](N)CS)[C@@H](C)O)[C@@H](C)O)C(=O)N[C@@H](CS)C(=O)O` (H-CFTTRMSPPQQIC-OH): the result in experiment [2] was Active. In addition, in experiment [4], binding was put at a Kd of 40000 nM.

As for `Cc1nc(N)sc1-c1ccc(N)cc1`, the Activity result in experiment [2] and in experiment [3] was “Dose-dependent effect” each time.

H-VFAEFLPLFSKFGSRMHILK-OH: the equilibrium dissociation constant (Kd) (commonly a measure of binding affinity in units of concentration) turned out to be 20 nM in experiment [5], 50 nM in experiment [6] and 23 nM in experiment [4]. Besides, the result in experiment [2] was Active.

For the molecule `Nc1cc(N)cc(-c2nc3ccccc3[nH]2)c1`, the result in experiment [1] and in experiment [2] was Active. Moreover, the outcome in experiment [3] was inactive.
